Assay outcomes as filed in PubChem BioAssay.
A selection: hits, their analogues and other compounds. The true share with any hit is near 7.2%.
M1 antag: M1 muscarinic receptor (rat) antagonism; CHO-M1 cells, Fluo-4 calcium, ACh EC80 antagonist mode; hits give low values; B-score at 10 µM; hit rate 3.4% among 64,000;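 active = calcium fluorescence response, raw or row-and-column corrected B-score, differing from the plate sample mean either way at a set confidence level, mostly lower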
Target sequence (P08482 whole entry, looked up): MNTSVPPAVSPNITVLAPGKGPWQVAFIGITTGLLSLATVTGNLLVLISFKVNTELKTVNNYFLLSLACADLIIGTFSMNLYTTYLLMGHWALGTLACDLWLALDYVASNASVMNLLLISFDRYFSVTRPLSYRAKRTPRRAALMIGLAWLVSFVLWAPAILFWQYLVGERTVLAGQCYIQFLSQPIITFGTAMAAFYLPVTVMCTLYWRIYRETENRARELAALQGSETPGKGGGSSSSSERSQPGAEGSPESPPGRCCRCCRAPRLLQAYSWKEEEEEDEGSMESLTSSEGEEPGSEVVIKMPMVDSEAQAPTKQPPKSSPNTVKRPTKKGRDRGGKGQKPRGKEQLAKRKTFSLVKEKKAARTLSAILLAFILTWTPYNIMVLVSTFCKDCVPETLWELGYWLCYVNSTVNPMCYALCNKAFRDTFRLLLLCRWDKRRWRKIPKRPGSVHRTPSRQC
DAT uptake mod: human DAT dopamine uptake with cocaine, either direction; AID 449768; LLC-PK1 hDAT cells, [14C]-dopamine uptake with cocaine IC80; actives deviate in either direction; B-score at 10 µM; hit rate 1.3% among 110,000; Q01959;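 active = Z score or B-score, a plate-position-corrected score, falls beyond the plate's 99.7% confidence bounds, in either direction; inactive = both scores lie inside the 99.7% bounds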;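 also: scored against the spread of the other compound wells on the same plate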
BAP1 block: human BAP1 deubiquitinase inhibition; AID 436; calls only at 20 µM; recombinant BAP1, Ub-AMC hydrolysis fluorescence kinetic; hits give low values; hit rate 0.48% among 72,000;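 active = activity remaining at or below 50% of control, provided the compound also passes the data quality filters; inactive = the rest, including low values that fail the filters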;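 also: 100% = DMSO wells rate and 0% = substrate alone blank rate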
D1 allo mod: D1 dopamine receptor (human) allosteric modulation; AID 641; HEK293 D1, CRE-luciferase, dopamine EC30 potentiation; actives deviate in either direction; hit rate 5.9% among 58,000; B-score at 10 µM; P21728;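 active = luminescence count or its row- and column-corrected plate score outside the 99.7% band of the plate's sample wells, on either side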
M1 ag: agonists of M1 muscarinic receptor. CHO-M1 cells, Fluo-4 calcium fluorescence, agonist mode; hits give high values. B-score at 10 µM. hit rate 3% among 64,000. AID 626;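 active = fluorescence rise, raw or as B-score row- and column-corrected plate score, outside the 99.7% band of its plate's samples, either direction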
HEK293 NFkB inh: lowers PMA/ionomycin-induced NF-kB signal in HEK293 cells; AID 465; hit rate 0.21% among 62,000; HEK-293 NF-kB luciferase reporter, luminescence; inhibition, % at 3 µM;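 active = inhibition above the mean of all tested compounds plus 3 SD, cut at about 40% in these data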;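 also: 0% = stimulated DMSO wells and 100% = 10 µM reference inhibitor 5653914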
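Timing: 1 h pretreatment, 16 h stimulation, 37 °C; system: HEK-293 cells with stable firefly luciferase reporter driven by four HIV NF-kB elements; doses: 3 µM once, 0.30% DMSO; measured by: luciferase luminescence; control set: DMSO and 10 µM reference inhibitor; repeats: single test; reagent: PMA plus ionomycin mix as NF-kB-activating stimulus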
D1 mod confirm: D1 receptor (human) allosteric modulation, confirmed. shares compounds with D1 allo mod. HEK293 D1 CRE-luciferase, dopamine EC30 potentiation; hits give high values. luminescence at 10 µM. hit rate 88% among 2,200;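 active = luminescence in either of two replicates above the same-plate mean plus 3 SD of the low-dose dopamine control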
D1 no dopamine: secondary test of D1 modulators: activity without dopamine; hit rate 0.8% among 1,900; HEK293 D1 CRE-luciferase, luminescence, no dopamine; hits give high values; shares compounds with D1 allo mod; luminescence at 10 µM; in the data active = luminescence above about 3900
Isoprot counter: counter-screen for D1 modulators: isoproterenol response in HEK293 cells; shares compounds with D1 allo mod; HEK293 D1 CRE-luciferase, isoproterenol EC30 counter-screen; calls only at 10 µM; hit rate 63% among 2,200; AID 647;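 active = luminescence in either replicate above plate mean of wells with a partly effective reference agonist dose plus 3 SD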;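 also: isoproterenol raises cAMP through native beta-adrenoceptor Gs so signal bypasses D1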
An asterisk follows results filed as active.

What do the screens show for `Cc1c(C(c2cccc(I)c2)c2c(C)n(C)n(-c3ccccc3)c2=O)c(=O)n(-c2ccccc2)n1C`?
BAP1 block: inactive

What do the screens show for `CCOC(=O)c1nnc(-c2ccc(C)cc2)nc1Oc1ccccc1Cl`?
DAT uptake mod: -0.14

What do the screens show for `C=CCNc1nc(-c2ccccc2)nc(-n2ccnc2)n1`?
M1 antag: 0.48; DAT uptake mod: -0.4; BAP1 block: inactive; D1 allo mod: 8.7*; M1 ag: 1.2; HEK293 NFkB inh: 10; D1 mod confirm: 22092*; D1 no dopamine: 1636; Isoprot counter: active

How did Cc1ccc(C)c(C(=O)CN2C(=O)c3ccccc3S2(=O)=O)c1 do in these assays?
DAT uptake mod: -0.15

What do the screens show for `CCOC(=O)c1nn(-c2ccccc2)c(C#N)c1NC(=O)c1nn(CC)cc1Br`?
M1 antag: 0.36; DAT uptake mod: 0.056; BAP1 block: inactive; D1 allo mod: 4.3*; M1 ag: 0.58; HEK293 NFkB inh: 4; D1 mod confirm: 8684*; Isoprot counter: active

What do the screens show for `CCOC(=O)c1cc(-c2ccc(OC)c(OC)c2)no1`?
BAP1 block: inactive

Results for CCOC(=O)c1ccc(Nc2ncc([N+](=O)[O-])cc2[N+](=O)[O-])cc1 ?
BAP1 block: inactive

What do the screens show for `CCC(C)(C(=O)NC1CCCC1)N(Cc1ccco1)C(=O)c1ccc2c(c1)OCO2` (centres undefined)?
M1 antag: -0.87; DAT uptake mod: -0.67; BAP1 block: inactive; D1 allo mod: 4.9*; M1 ag: 0.026; HEK293 NFkB inh: 17; D1 mod confirm: 4332; D1 no dopamine: 1468; Isoprot counter: inactive

What do the screens show for `CCOC(=O)c1sc(N)c(C(=O)OCC)c1COC(=O)C1CC(=O)N(Cc2ccco2)C1` (centres undefined)?
M1 antag: 0.0073; DAT uptake mod: 0.25; BAP1 block: inactive; D1 allo mod: 6.1*; M1 ag: 0.65; HEK293 NFkB inh: 24; D1 mod confirm: 8580*; Isoprot counter: active

How did Cc1ccc2c(c1)c(C)c(C)n2CC(O)Cn1nc(C)c(Br)c1C (centres undefined) do in these assays?
M1 antag: 0.097; DAT uptake mod: 0.28; BAP1 block: inactive; D1 allo mod: 1.1; M1 ag: 1.6; HEK293 NFkB inh: 15

What do the screens show for `CCOc1ccc2nc(SCC(=O)Nc3ccc4c(c3)C(=O)c3ccccc3C4=O)sc2c1`?
BAP1 block: inactive

What do the screens show for `C=CCN=C(NC#N)SCC(=O)c1cccc(OC)c1`?
M1 antag: -0.0089; DAT uptake mod: 0.11; BAP1 block: inactive; D1 allo mod: 12*; M1 ag: -0.7; HEK293 NFkB inh: -11; D1 mod confirm: 10808*; D1 no dopamine: 1776; Isoprot counter: active

Results for CCC1CCCCN1Cc1nc2c(c(=O)n(C)c(=O)n2C)n1Cc1cccc2ccccc12 (centres undefined) ?
M1 antag: 0.26; DAT uptake mod: 0.92; BAP1 block: inactive; M1 ag: -0.36; HEK293 NFkB inh: 0

What do the screens show for `FC(F)(F)C(F)(F)C(F)(F)c1nnc2ccc(N3CCOCC3)nn12`?
M1 antag: 0.82; DAT uptake mod: -0.026; BAP1 block: inactive; D1 allo mod: 11*; M1 ag: 1; HEK293 NFkB inh: 16; D1 mod confirm: 18088*; D1 no dopamine: 1648; Isoprot counter: active

What do the screens show for `C=CCOc1nc(N2CCCC2)nc(N2CCCC2)n1`?
M1 antag: 0.19; DAT uptake mod: 1.6; BAP1 block: inactive; D1 allo mod: 24*; M1 ag: 0.053; HEK293 NFkB inh: 6; D1 mod confirm: 26540*; D1 no dopamine: 1648; Isoprot counter: active

Results for COc1ccc2cc(CN(Cc3cccs3)Cc3nnnn3Cc3ccccc3)c(=O)[nH]c2c1 ?
DAT uptake mod: 1.6

Results for CCn1c(N2CCN(C(=O)NC3CCCCC3)CC2)nc2ccccc21 ?
DAT uptake mod: 0.08

How did O=c1[nH]c(C2CCCN(S(=O)(=O)c3ccccc3)C2)nc2c1nnn2Cc1ccccc1F (centres undefined) do in these assays?
M1 antag: -0.003; DAT uptake mod: -1; BAP1 block: inactive; D1 allo mod: 6.8*; M1 ag: -0.039; HEK293 NFkB inh: 13; D1 mod confirm: 12364*; D1 no dopamine: 1664; Isoprot counter: active

Results for CC(C)Cn1c(=O)c(C(=O)Nc2cnccn2)c(O)c2ccccc21 ?
M1 antag: 0.0054; DAT uptake mod: -0.093; BAP1 block: inactive; D1 allo mod: 3.4*; M1 ag: -0.63; HEK293 NFkB inh: 20; D1 mod confirm: 9760*; D1 no dopamine: 1672; Isoprot counter: inactive

How did CCCn1c(=NC(C)=O)c(C#N)cc2c(=O)n3cccc(C)c3nc21 do in these assays?
M1 antag: -0.27; BAP1 block: inactive; D1 allo mod: -0.31; M1 ag: 0.11; HEK293 NFkB inh: 11

Results for O=C(Nc1cccc2c1C(=O)c1ccccc1C2=O)c1ccc(S(=O)(=O)N2CCc3ccccc3C2)cc1 ?
BAP1 block: inactive

What do the screens show for `CCn1nc(NC(=O)c2ccncc2)c2cc3ccccc3nc21`?
M1 antag: 0.00074; DAT uptake mod: 0.99; BAP1 block: inactive; D1 allo mod: 11*; M1 ag: 0.64; HEK293 NFkB inh: 0; D1 mod confirm: 15352*; D1 no dopamine: 1464; Isoprot counter: active

How did c1coc(CNc2nc(-c3ccncc3)cs2)c1 do in these assays?
M1 antag: -0.085; DAT uptake mod: 0.59; BAP1 block: inactive; D1 allo mod: 3.6*; M1 ag: -0.91; HEK293 NFkB inh: 3; D1 mod confirm: 8460*; D1 no dopamine: 1716; Isoprot counter: active

Results for CCCCn1cc(C(C)(C)C)c(C#N)c1NC(C)=O ?
M1 antag: 0.5; DAT uptake mod: -0.0076; BAP1 block: inactive; D1 allo mod: 6*; M1 ag: -0.11; HEK293 NFkB inh: -3; D1 mod confirm: 9748*; D1 no dopamine: 1536; Isoprot counter: active

What do the screens show for `Cc1cc(C)c(C)c(C(=O)c2ccc(Cl)cc2)c1C`?
BAP1 block: inactive

How did COc1cccc(-c2[nH]nc3c2C(c2ccc(C)o2)C(C#N)=C(N)O3)c1 (centres undefined) do in these assays?
DAT uptake mod: -1.4

What do the screens show for `CCc1ccc2[nH]c(=O)c(CN(Cc3nnnn3C3CCCC3)C3CCCCC3)cc2c1`?
M1 antag: -0.03; DAT uptake mod: 0.98; BAP1 block: inactive; D1 allo mod: 2.5*; M1 ag: -0.11; HEK293 NFkB inh: 16; D1 mod confirm: 8428*; D1 no dopamine: 1592; Isoprot counter: inactive
